Source: PubChem BioAssay AID623991 (Broad Institute, 2012)
Active and inactive are the calls of the source.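 The calls were made as follows: active = inhibitors lowering the signal whose fitted half-maximal concentration is at most twice the top valid tested dose; inconclusive = flat curve with partial inhibition, or a poor curve fit; inactive = effect opposite to expected, flat near zero, or too weak.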

target: PvdQ acyl-homoserine lactone acylase (Pseudomonas aeruginosa LESB58); experiment: inhibition of P. aeruginosa PvdQ enzyme – biochemical, 4-MU laurate fluorescence, dry powder, set 3, dose response (AID 623991); details: Purified PvdQ, 4-MU laurate hydrolysis
Summary of the method: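 Material: Pseudomonas aeruginosa PvdQ acylase enzyme / Buffer or medium: Tris 50 mM pH 8.0, NaCl 50 mM, TCEP 0.2 mM, Triton X-100 / Also added: 4-methylumbelliferone laurate substrate, 0.8 mM final / Doses: compound dilution series with threefold steps / Incubation: 30 min pre-incubation, 60 min reaction, room temperature / Technique: fluorescence, ex 303–367 nm, em 440–460 nm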

Row | SMILES | AC50
1 | N#CC(c1ccc(F)cc1)c1cccc(Cl)n1 (stereo not given) | 119 nM
2 | N#Cc1cccc(C(C#N)c2ccc(F)cc2)n1 (stereo not given) | 200 nM
3 | N#CC(c1cccc(C(F)(F)F)n1)c1ccc(Cl)cc1F (stereo not given) | < 3 nM
4 | N#CC(c1ccc(Cl)cc1)c1ncccc1Cl (stereo not given) | 3.09 nM
5 | N#CC(c1ccc(Cl)cc1)c1cccc(C(F)(F)F)n1 (stereo not given) | 25.4 nM
6 | N#CC(c1ccc(C(F)(F)F)c(Cl)n1)c1ccccc1OC(F)(F)F (stereo not given) | 12200 nM
7 | N#CC(c1ccc(Cl)cc1)N1CCCC1 (stereo not given) | 1830 nM
8 | N#CC1c2ccc(Cl)cc2CCc2cccnc21 (stereo not given) | 11200 nM
9 | COCCOCCC(C#N)c1ccc(F)cc1 (stereo not given) | 165 nM
10 | N#CC(c1ccc(F)cc1)c1cccc(C(F)(F)F)n1 (stereo not given) | 4.71 nM
11 | N#CC(c1cccc(Cl)n1)c1ccc(Cl)cc1F (stereo not given) | 15.6 nM
12 | N#CC(c1ccc(Cl)cc1)c1cccc(Cl)n1 (stereo not given) | 36.8 nM

Further lines, results first:

Row | AC50 | SMILES
13 | 296 nM | N#CC(c1ccc(Cl)cc1)c1ccccn1 (stereo not given)
14 | 1270 nM | COCCC(C#N)c1ccc(F)cc1 (stereo not given)
15 | 7770 nM | COCCOCCC(C#N)c1ccc(Cl)cc1 (stereo not given)
16 | 17900 nM | CN(C)CCCC(C#N)c1ccc(Cl)cc1 (stereo not given)
17 | 6270 nM | COCCC(C#N)c1ccc(Cl)cc1 (stereo not given)
18 | 589 nM | CN(C)CCCC(C#N)c1ccc(F)cc1 (stereo not given)
19 | 3470 nM | CCCCC(C#N)c1ccc(Cl)cn1 (stereo not given)
20 | 1070 nM | CCCCC(C#N)c1ccc(Cl)cc1 (stereo not given)
21 | 3190 nM | CCCCC(c1ccc(Cl)cc1)c1nn[nH]n1 (stereo not given)
22 | 607 nM | CCCCC(C#N)c1ccc(F)cc1 (stereo not given)

same assay, conditions: Purified PvdQ, 4-MU laurate hydrolysis, at 19.5 µM (top of the series)

Row | SMILES | activity change, negative = inhibition
23 | CCCCC(C#N)c1ccccn1 (stereo not given) | inactive
24 | COCCNC(C#N)c1ccc(Cl)cc1 (stereo not given) | inactive
25 | CCCCC(C#N)c1ccc(F)cn1 (stereo not given) | inactive
